Laboratory results reported in ChEMBL document CHEMBL1275327, “Synthesis and biological activities of pyrazolo[3,4-g]quinoxaline derivatives” (Eur J Med Chem, 2010).
Activity calls are given as the source filed them. The calls are words filed in the database; no cut-off is given here.

Columns and labels:
[1] = molecular target: Serine/threonine-protein kinase pim-1 (Homo sapiens) (UniProt P11309); experiment: Inhibition of Pim1 assessed as residual enzyme activity at 10 uM
[2] = molecular target: Serine/threonine-protein kinase pim-1 (Homo sapiens) (UniProt P11309); experiment: Inhibition of Pim1 assessed as residual enzyme activity at 1 uM
[3] = molecular target: Serine/threonine-protein kinase pim-2 (Homo sapiens) (UniProt Q9P1W9); experiment: Inhibition of Pim2 assessed as residual enzyme activity at 10 uM
[4] = molecular target: Serine/threonine-protein kinase pim-2 (Homo sapiens) (UniProt Q9P1W9); experiment: Inhibition of Pim2 assessed as residual enzyme activity at 1 uM
[5] = molecular target: Serine/threonine-protein kinase pim-3 (Homo sapiens) (UniProt Q86V86); experiment: Inhibition of Pim3 assessed as residual enzyme activity at 10 uM
[6] = molecular target: Serine/threonine-protein kinase pim-3 (Homo sapiens) (UniProt Q86V86); experiment: Inhibition of Pim3 assessed as residual enzyme activity at 1 uM
[7] = Antiproliferative activity against human Fibroblast after 48 hrs by resazurin reduction test; type: cell-based
Outline: (§1)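 Cells grown as monolayers in MEM with Earle's salts, 10% FCS, pyruvate, non-essential amino acids and gentamicin at 37 °C, 5% CO2. 5×10^3 cells/well adhered 16 h, then had 48 h continuous exposure to drug from a 20 mM DMSO stock. Resazurin (25 µg/mL, 1 h, 37 °C) was read by fluorescence (ex 530/em 590 nm). IC50 came from blank-corrected survival % vs control wells.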

PA-1 [8] = experiment: Antiproliferative activity against human PA1 cells after 48 hrs by resazurin reduction test; type: functional, cell-based; settings: PA-1, 48 h; outline: as §1
PC-3 [9] = experiment: Antiproliferative activity against human PC3 cells after 48 hrs by resazurin reduction test; type: functional, cell-based; settings: PC-3, 48 h; outline: as §1
DU-145 [10] = experiment: Antiproliferative activity against human DU145 cells after 48 hrs by resazurin reduction test; type: functional, cell-based; settings: DU-145, 48 h; outline: as §1
[11] = Antiproliferative activity against human Fibroblast assessed as inhibition of cell proliferation at 10 uM after 48 hrs by resazurin reduction test; type: cell-based; settings: human fibroblasts
PA-1 [12] = experiment: Antiproliferative activity against human PA1 cells assessed as inhibition of cell proliferation at 10 uM after 48 hrs by resazurin reduction test; type: functional; settings: PA-1, 48 h
Outline: (§2)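 PA1 and PC3 screen: cells at 5×10^3/well adhered 16 h, then were treated 48 h continuously at 1 and 10 µM from a 20 mM DMSO stock. Growth inhibition was scored by resazurin reduction (25 µg/mL, 1 h, 37 °C; fluorescence ex 530/em 590 nm) relative to control wells after blank subtraction.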

PC-3 [13] = experiment: Antiproliferative activity against human PC3 cells assessed as inhibition of cell proliferation at 10 uM after 48 hrs by resazurin reduction test; type: functional; settings: PC-3, 48 h; outline: as §2
DU-145 [14] = experiment: Antiproliferative activity against human DU145 cells assessed as inhibition of cell proliferation at 10 uM after 48 hrs by resazurin reduction test; type: functional; settings: DU-145, 48 h

Chain of Serine/threonine-protein kinase pim-1 (Homo sapiens) (P11309 whole entry, looked up): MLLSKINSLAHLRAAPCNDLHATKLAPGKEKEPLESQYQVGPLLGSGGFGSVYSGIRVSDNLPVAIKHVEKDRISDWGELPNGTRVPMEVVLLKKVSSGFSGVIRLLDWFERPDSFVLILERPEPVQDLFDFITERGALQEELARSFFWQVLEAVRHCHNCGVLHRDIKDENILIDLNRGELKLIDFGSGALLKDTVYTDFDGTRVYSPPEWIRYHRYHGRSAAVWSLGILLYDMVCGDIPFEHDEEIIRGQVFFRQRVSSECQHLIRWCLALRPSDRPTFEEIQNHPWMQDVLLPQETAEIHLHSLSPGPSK
Chain of Serine/threonine-protein kinase pim-2 (Homo sapiens) (Q9P1W9 whole entry, looked up): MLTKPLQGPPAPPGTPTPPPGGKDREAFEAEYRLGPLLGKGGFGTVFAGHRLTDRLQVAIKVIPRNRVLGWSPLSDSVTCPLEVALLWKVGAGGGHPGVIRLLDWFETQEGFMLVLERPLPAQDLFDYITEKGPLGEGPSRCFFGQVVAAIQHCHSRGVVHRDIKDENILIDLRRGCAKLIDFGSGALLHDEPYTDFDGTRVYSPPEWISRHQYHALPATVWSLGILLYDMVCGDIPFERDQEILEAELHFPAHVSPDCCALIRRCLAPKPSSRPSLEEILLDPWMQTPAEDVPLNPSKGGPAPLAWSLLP

Row | Compound | Activity [1] [%] | Activity [2] | Activity [3] | Activity [4] | Activity [5] [%] | Activity [6] [%] | IC50 [7] [µM] | IC50 (PA-1 [8]) [µM] | IC50 (PC-3 [9]) [µM] | IC50 (DU-145 [10]) [µM] | inhibition at 48 h, 10 µM [11] [%] | inhibition at 10 µM (PA-1 [12]) [%] | inhibition at 10 µM (PC-3 [13]) [%] | inhibition at 10 µM (DU-145 [14]) [%]
1 | c1ccc(C2Cc3nc4cc5cn[nH]c5cc4nc3C2)cc1 (racemic) | 83 | inactive | inactive | inactive | 79 | 95 | > 50 | 4.1 | > 50 | 35 | – | – | – | –
2 | CCc1nc2cc3cn[nH]c3cc2nc1CC | 49 | 89% | inactive | inactive | 31 | 84 | > 50 | 6.5 | > 50 | > 50 | – | – | – | –
3 | c1n[nH]c2cc3nc4c(nc3cc12)CCCC4 | 55.1 | 90% | inactive | inactive | 19.7 | 58 | > 50 | 16 | > 50 | > 50 | – | – | – | –
4 | CC1Cc2nc3cc4cn[nH]c4cc3nc2C1C (racemic) | 69 | inactive | inactive | inactive | 33 | 73 | > 50 | 4.7 | > 50 | > 50 | – | – | – | –
5 | c1n[nH]c2cc3nc4c(nc3cc12)CCC4 | 66.6 | 95% | inactive | inactive | 46.4 | 81 | – | – | – | – | < 50 | < 50 | < 50 | < 50
6 | Nc1cc2cn[nH]c2cc1N | 59 | 95% | inactive | inactive | 32 | 69 | – | – | – | – | < 50 | < 50 | < 50 | < 50
7 | CC1(C)[C@@H]2CC[C@@]1(C)c1nc3cc4cn[nH]c4cc3nc12 | 45 | 88% | 76% | 82% | 37 | 95 | – | – | – | – | < 50 | < 50 | < 50 | < 50
8 | CC1(C)[C@H]2CC[C@]1(C)c1nc3cc4[nH]ncc4cc3nc12 | 71 | 96% | 78% | inactive | 43 | 83 | – | – | – | – | < 50 | < 50 | < 50 | < 50
9 | CC1Cc2nc3cc4[nH]ncc4cc3nc2C1C (racemic) | 59 | 88.5% | inactive | inactive | 44 | 72 | > 50 | 6.1 | > 50 | > 50 | – | – | – | –
